The test system of experiment [1] is Rattus norvegicus. In words: The concentration yielding a half maximal decrease of the DOPA was determined in rat limbic system; Partial response at 50 umol/kg. Format: functional, organism-based.
Experiment [2] deals with Rattus norvegicus. Put plainly: Motor activity was measured by motility testing on injecting the compound subcutaneously into rats at the dose of 12.5 uM/Kg. In kind it is functional. In a few lines: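 Rats given reserpine 5 mg/kg sc 18 h beforehand, then test compound sc in neck (n = 4). Placed singly in photocell motility meters straight after dosing; counts recorded for 30 min, gross behaviour observed throughout. Value as counts/30 min with SEM.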

Experiment [3] relates to Rattus norvegicus. Put plainly: The concentration yielding a half maximal decrease of the 5-HTP was determined in rat brain striatum; inactive at 50 umol/kg. In kind it is functional, organism-based. In a few lines: (§1)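 Reserpine-pretreated (5 mg/kg sc, 18 h) male Sprague-Dawley rats, 200–300 g; compounds in saline given sc. DOPA and 5-HTP in limbic system, striatum and hemispheres measured by HPLC with electrochemical detection. Dose–response curves of 4–6 doses (n = 4) per area, fitted to variable-slope sigmoid on log data to give ED50.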

Experiment [4] relates to Rattus norvegicus. Put plainly: The concentration yielding a half maximal decrease of the DOPA was determined in rat brain striatum; Partial response at 50 umol/kg. Format: functional, organism-based.
The test system of experiment [5] is Rattus norvegicus. In words: The concentration yielding a half maximal decrease of the 5-HTP was determined in rat limbic system; Partial response at 50 umol/kg. In kind it is functional, organism-based. Summed up: as §1
For experiment [6], the system named is Rattus norvegicus. Put plainly: The concentration yielding a half maximal decrease of the DOPA was determined in rat brain hemispheres; inactive at 50 umol/kg. Format: functional, organism-based. Summed up:
as §1

For experiment [7], the system named is Rattus norvegicus. Put plainly: The concentration yielding a half maximal decrease of the 5-HTP was determined in rat brain hemispheres; inactive at 50 umol/kg. Format: functional, organism-based. In a few lines:
as §1

The source made the active and inactive calls. No cut-off for these calls is given here.

For the compound `CCCN(CCC)C1CCc2cc3cc[nH]c3cc2C1` (configuration not stated), the ED50 entry in the experiment with Rattus norvegicus [1], in the experiment with Rattus norvegicus [4] and in the experiment on Rattus norvegicus [5] was “Weak activity” in each case. This compound came in with an Activity in the experiment on Rattus norvegicus [2] of 51 Counts 30min-1. For the same compound, the ED50 result with Rattus norvegicus [3], with Rattus norvegicus [6] and in the experiment on Rattus norvegicus [7] was “inactive” in each case.

For the origin of these results see ChEMBL document CHEMBL1127349, “6,7,8,9-Tetrahydro-N,N-di-n-propyl-3H-benzindol-8-amines. Derivatives as potent and orally active serotonin 5-HT1A receptor agonists” (J Med Chem, 1994).
